These results are taken from ChEMBL document CHEMBL5705892, “MK-2206, an allosteric Akt inhibitor, enhances antitumor efficacy by standard chemotherapeutic agents or molecular targeted drugs in vitro and in vivo” (Mol Cancer Ther, 2010).

The target in data set [1] is RAC-alpha serine/threonine-protein kinase (Homo sapiens) (UniProt P31749). The data set can be described thus: Inhibition of AKT in human HCC70 cells assessed as reduction in S6 phosphorylation at S240/S244 residues at 1 umol/L by Western blot analysis. The format is cell-based. The following applies: dose 1.0 µmol/L, time 3-24 hrs. The method in brief: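 HCC70 cells at ~70% confluence were exposed to 10 µmol/L lapatinib, 1 µmol/L MK-2206, or both, for 0, 3, 6, 12 or 24 h. Lysates were prepared in Triton X-100/Tris buffer (pH 7.5) with protease and phosphatase inhibitors. Immunoblots after SDS-PAGE and nitrocellulose transfer were probed for pAkt and pS6.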
RAC-alpha serine/threonine-protein kinase (Homo sapiens), sequence (P31749 whole entry): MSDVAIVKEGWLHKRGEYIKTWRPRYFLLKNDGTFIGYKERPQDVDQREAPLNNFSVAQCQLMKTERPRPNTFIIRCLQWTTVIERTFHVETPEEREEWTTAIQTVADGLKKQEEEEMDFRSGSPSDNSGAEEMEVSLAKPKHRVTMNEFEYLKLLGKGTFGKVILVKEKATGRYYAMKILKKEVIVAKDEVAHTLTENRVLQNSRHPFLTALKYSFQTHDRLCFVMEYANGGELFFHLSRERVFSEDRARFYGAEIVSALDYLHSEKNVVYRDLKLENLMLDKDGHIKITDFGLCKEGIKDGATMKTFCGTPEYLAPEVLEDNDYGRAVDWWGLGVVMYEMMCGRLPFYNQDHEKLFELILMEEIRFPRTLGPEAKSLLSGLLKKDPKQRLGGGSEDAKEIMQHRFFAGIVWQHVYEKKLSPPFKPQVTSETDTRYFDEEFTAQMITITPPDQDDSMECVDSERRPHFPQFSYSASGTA
(In general: In western blotting, separated proteins are transferred to a membrane and probed.)

Data set [2] relates to SK-BR-3. The data set can be described thus: Synergistic antiproliferative activity against human SK-BR-3 cells assessed as combination index at ED75 measured after 96 hrs in presence of lapatinib by celltiter-glo assay. It counts as functional.
Data set [3] concerns NCI-H292. The data set can be described thus: Antitumor activity against human NCI-H292 cells xenografted in CD-1 mouse assessed as tumor growth suppression at 120 mg/kg, po administered 3 times per week for 2 weeks and measured twice a week during compound dosing by caliper method. It counts as functional, organism-based. The method in brief:
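Female CD1-nude mice carried s.c. NCI-H292 cells in Matrigel/PBS and were randomized at 0.2 cm³, n = 5. […] MK-2206 (30% Captisol) was given 2 h later at 120 mg/kg po on days 0, 2, 4, 7, 9, 11, or at 360 mg/kg on days 0 and 7. Control received vehicle. Caliper volume twice weekly.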
A general note: Xenograft models place foreign cells or tissue in a host animal.

The target in data set [4] is RAC-alpha serine/threonine-protein kinase (Homo sapiens) (UniProt P31749). The data set can be described thus: Inhibition of AKT in human A-431 cells assessed as reduction in S6 phosphorylation at S240/S244 residues at 5 umol/L measured after 5 hrs in presence of erlotinib by Western blot analysis. It counts as cell-based. The following applies: dose 5.0 µmol/L. Summed up: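 Cells were lysed in Tris-HCl pH 7.5, 150 mM NaCl, 1% Triton X-100 with protease and phosphatase inhibitors. Lysates were run on SDS-PAGE, transferred to nitrocellulose and probed with phospho-specific antibodies.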

The test system of data set [5] is SK-BR-3. The data set can be described thus: Synergistic antiproliferative activity against human SK-BR-3 cells assessed as combination index at ED75 treated 24 hrs prior to lapatinib and measured after 72 hrs by celltiter-glo assay. The following applies: time 96 hrs. The format is functional. On the technique in general: ATP-based viability assays read luminescence as a measure of living cells.

In data set [6] the test system is A2780. Nature of the data set: Synergistic antiproliferative activity against human A2780 cells assessed as combination index at ED90 measured after 72 hrs in presence of 5-FU by celltiter-glo assay. It counts as functional. Summed up:
(§1)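 Cells were seeded at 2–3 × 10³ per well in RPMI 1640 with 10% FBS. At 24 h, MK-2206 and the partner drug were added simultaneously at constant concentration ratios spanning each agent's IC₅₀, for 72 h. Growth was read as cellular ATP by CellTiter-Glo. CI was taken from median-effect plots of each agent alone and in combination (Chou–Talalay), at ED₅₀, ED₇₅ and ED₉₀.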

For data set [7], the system named is NCI-H460. Nature of the data set: Synergistic antiproliferative activity against human NCI-H460 cells assessed as combination index at ED75 measured after 72 hrs in presence of camptothecin by celltiter-glo assay. The format is functional.
The test system of data set [8] is NCI-H661. The data set can be described thus: Synergistic antiproliferative activity against human NCI-H661 cells assessed as combination index at ED25 to ED90 measured after 72 hrs in presence of carboplatin by celltiter-glo assay. It counts as functional.
The subject of data set [9] is NCI-H1703. Nature of the data set: Synergistic antiproliferative activity against human NCI-H1703 cells assessed as combination index at ED25 to ED90 measured after 72 hrs in presence of gemcitabine by celltiter-glo assay. It counts as functional.
For data set [10], the system named is MCF7. Nature of the data set: Synergistic antiproliferative activity against human MCF7 cells assessed as combination index at ED75 measured after 72 hrs in presence of docetaxel by celltiter-glo assay. It counts as functional. The method in brief:
(§2)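 Cells grown in RPMI 1640 with 10% heat-inactivated FBS at 37°C, 5% CO₂. Seeded at 2 to 3 × 10³ per well; drugs added 24 h later. […] Viability read as cellular ATP by CellTiter-Glo. CI calculated by Chou–Talalay from median-effect plots at ED50, ED75 and ED90.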

Data set [11] has as its system MDA-MB-231. Nature of the data set: Synergistic antiproliferative activity against human MDA-MB-231 cells assessed as combination index at ED90 measured after 72 hrs in presence of docetaxel by celltiter-glo assay. It counts as functional. Summed up:
as §2

Data set [12] is described as follows: Toxicity in human NCI-H292 cells xenografted CD-1 mouse assessed as death at 120 mg/kg, po administered 3 times per week for 2 weeks and measured during compound dosing. It counts as organism-based. The following applies: in vivo, 336 h. Summed up: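 NCI-H292 cells in 50% Matrigel/PBS injected s.c. into flank of female CD1-nude mice; dosing began after 2 wk at mean tumour 0.2 cm³, n = 5/group. […] Body weight and signs monitored; treatment ended day 16.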

The subject of data set [13] is Calu-6. Nature of the data set: Antiproliferative activity against human Calu-6 cells assessed as reduction in cell proliferation measured after 72 hrs by celltiter-glo assay. The format is functional, cell-based. The following applies: Calu-6, 72 h. Summed up:
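Cells in RPMI 1640 with 10% heat-inactivated FBS at 37°C and 5% CO₂ were seeded at 2 to 3 × 10³ per well. […] Growth was read as cellular ATP by CellTiter-Glo.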

Data set [14] concerns NCI-H1703. Nature of the data set: Induction of apoptosis in human NCI-H1703 cells assessed as fold induction of capsase-3/7 activity measured after 24 to 48 hrs in presence of carboplatin by caspase-glo 3/7 assay. It counts as functional. The following applies: time 24-48 hrs.
The target of data set [15] is RAC-alpha serine/threonine-protein kinase (Homo sapiens) (UniProt P31749). The data set can be described thus: Inhibition of AKT phosphorylation at S473 residue in human NCI-H661 cells at 3 umol/L measured after 4 to 24 hrs in presence of carboplatin by MSD assay. The following applies: time 4-24 hrs.
In data set [16] the test system is SK-OV-3. The data set can be described thus: Antitumor activity against human SK-OV-3 cells xenografted in CB17/icr SCID mouse assessed as tumor growth inhibition at 60 to 120 mg/kg, po administered 3 times per week for 2 weeks and measured twice a week during compound dosing by caliper method. The format is functional, organism-based. The following applies: dose 60-120 mg/kg. Summed up:
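SK-OV-3 cells were implanted s.c. into female C.B-17/ICR-scid mice, which were randomized at 0.13 cm³, n = 5. Lapatinib (water) was given at 100 mg/kg po on days 0–4 and 7–11. MK-2206 (30% Captisol) was given at 60 or 120 mg/kg po on days 0, 2, 4, 7, 9, 11. Tumor volume by calipers twice weekly.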

Data set [17] has as its system A2780. Nature of the data set: Synergistic antiproliferative activity against human A2780 cells assessed as combination index at ED75 measured after 72 hrs in presence of gemcitabine by celltiter-glo assay. The format is functional. The method in brief: as §1
For data set [18], the system named is HCC1954. Nature of the data set: Synergistic antiproliferative activity against human HCC1954 cells assessed as combination index at ED90 measured after 72 hrs in presence of lapatinib by celltiter-glo assay. It counts as functional. Summed up:
as §2

Data set [19] concerns NCI-H292. Nature of the data set: Induction of apoptosis in human NCI-H292 cells assessed as increase in caspase-3/7 activity measured after 48 hrs in presence of erlotinib by caspase-glo 3/7 assay. The format is functional, cell-based. The following applies: dose <= 3.0 µmol/L. Summed up:
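Caspase-3/7 activity was measured by Caspase-Glo 3/7 and expressed as fold over DMSO vehicle control. The experiment was done twice.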

The test system of data set [20] is NCI-H460. Nature of the data set: Synergistic antiproliferative activity against human NCI-H460 cells assessed as combination index at ED75 measured after 72 hrs in presence of carboplatin by celltiter-glo assay. The format is functional.
For data set [21], the system named is A2780. Nature of the data set: Synergistic antiproliferative activity against human A2780 cells assessed as combination index at ED90 measured after 72 hrs in presence of doxorubicin by celltiter-glo assay. It counts as functional. The method in brief:
as §1

Activity calls are given as the source filed them. The rule behind the calls is not given here.

Regarding `Cl.NC1(c2ccc(-c3nc4ccn5c(=O)[nH]nc5c4cc3-c3ccccc3)cc2)CCC1`, the inhibition entry in data set [1] is “Dose-Dependent Effect”. The CI75 in [2] is recorded as 0.18; in [5], 0.18; in [7], 0.39; in data set [10], 0.5; in data set [17], 0.43; in data set [20], 0.3. Also, the result in [3] was inactive. Also, the inhibition entry in data set [4] and in data set [15] was “Active” throughout. In addition, the CI90 in data set [6] is 0.53; in data set [11] it was 0.7; in data set [18] it was 0.11; in [21], 0.27. Further, the values for the CI in data set [8] and in data set [9] were 0.37 and 0.43, respectively. Also, the Activity entry in data set [12] was “Non-Toxic”; in [19], “Dose-Dependent Effect”. The IC50 in data set [13] turned out to be 28.6 µM. The “fold change (FC)” value in data set [14] came out at 1.3. Further, the TGI result in data set [16] was “Active”.

The IC50 is the concentration at which inhibition is half-maximal.
